A1 apoptosis 2 – blocks A1, raising caspase activity | MEF A1-2A-BIM cells, caspase-Glo luminescence, 3 h; percent of clofoctol response, DMSO zero | caspase activation, % (concentration not given with the values) | 24,000 tested, under 10 active | AID 2465; in the data active = caspase activation above about 5.9%; inconclusive = no clear call, values can overlap the other calls; inactive = below about 2.2%
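Evaluation: Caspase-3/7 activity from luminescence increase | Assay system: A1-2A-BIM mouse embryonic fibroblasts | Quantity: 2500 MEF cells/well | Medium: RPMI-1640 plus 10% FBS | Detection: Caspase-Glo 3/7 luminescence, 1 h at room temperature | Dosing: 50 nL compound per well, pinned | Timing: Cells settled overnight, compound exposure 3 h at 37 °C, 5% CO2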
INS-1E ATP HTS – preserves ATP levels in cytokine-treated INS-1E cells; INS-1E cytokine-induced death, ATP luminescence, 48 h; normalised: neutral wells 0, positive control 100; protection from cytokine-induced ATP loss, % at 10 µM; actives 0.1% (n = 20,000); AID 488910;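 active = mean replicate protection from cytokine-induced ATP loss at least 50% and at least 75% of replicates each reaching 50%; inconclusive = meets only one of the two criteria, mean or replicate share; inactive = fails both the mean and replicate share criteria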
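Assay system – rat INS-1E insulinoma cell line · Quantity – 8000 cells per well · Buffer or medium – RPMI without phenol red, 5% FBS · Schedule – 48 h co-treatment, 10 min post-lysis read · Technique – luminescent ATP assay (CellTiter-Glo)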
T cruzi HTS – intracellular Trypanosoma cruzi inhibition | AID 651903 | actives 4.9% (n = 22,000) | intracellular Trypanosoma cruzi in host cells, plate reader | activity score (inhibition), % at 5.01 µM; in the data active = activity score above about 55%; inconclusive = no clear call, values can overlap the other calls;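 also: parasites and compound incubated about four days before reading; 0% = median of neutral control wells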
* hit, by the source's call. This is one part of a sample in which hits are shown more often than they occur.

How did C[C@H]1CN([C@@H](C)CO)C(=O)Cc2cc(NC(=O)Cc3cn(C)c4ccccc34)ccc2O[C@@H]1CN(C)Cc1ccc(-c2ccccc2)cc1 do in these assays?
INS-1E ATP HTS: -25; T cruzi HTS: 74*

How did Cc1ccc(S(=O)(=O)Nc2ccc3c(c2)C(=O)N([C@@H](C)CO)C[C@H](C)[C@@H](CN(C)Cc2ccc(C(F)(F)F)cc2)O3)cc1 do in these assays?
T cruzi HTS: 65*

What do the screens show for `C[C@H]1CN([C@@H](C)CO)C(=O)c2cc(NC(=O)Nc3ccc(C(F)(F)F)cc3)ccc2O[C@H]1CN(C)Cc1ccc(-c2ccccc2)cc1`?
INS-1E ATP HTS: -54; T cruzi HTS: 58*

Results for COc1ccc(CN(C)C[C@@H]2Oc3ccc(NS(=O)(=O)c4cccs4)cc3CC(=O)N([C@@H](C)CO)C[C@H]2C)cc1 ?
A1 apoptosis 2: -1

How did C[C@H]1CN([C@@H](C)CO)C(=O)c2cccc(NS(C)(=O)=O)c2O[C@H]1CN(C)Cc1ccccc1 do in these assays?
A1 apoptosis 2: 1; INS-1E ATP HTS: -6; T cruzi HTS: -8

Results for Cc1ccc(S(=O)(=O)N(C)C[C@H]2Oc3ccc(NS(=O)(=O)c4ccc(Cl)cc4)cc3CC(=O)N([C@H](C)CO)C[C@H]2C)cc1 ?
A1 apoptosis 2: -1; INS-1E ATP HTS: -19; T cruzi HTS: 78*

How did C[C@@H]1CCCCO[C@@H](CN(C)CC2CCCCC2)[C@@H](C)CN([C@H](C)CO)C(=O)c2cc(NC(=O)Nc3cccc4ccccc34)ccc2O1 do in these assays?
INS-1E ATP HTS: -32; T cruzi HTS: 67*

How did C[C@@H]1CN([C@H](C)CO)C(=O)c2cccc(NC(=O)c3nc4ccccc4s3)c2O[C@H]1CN(C)C(=O)NC1CCCCC1 do in these assays?
A1 apoptosis 2: 0; INS-1E ATP HTS: 1; T cruzi HTS: -1

How did CN(C)CCCOc1ccc(/C=N/NC(=O)CCCCCCC(=O)NO)cc1 do in these assays?
A1 apoptosis 2: -1

How did C[C@H]1CN([C@@H](C)CO)C(=O)c2cccc(NC(=O)c3ccncc3)c2O[C@H]1CN(C)Cc1ccc(Cl)c(Cl)c1 do in these assays?
A1 apoptosis 2: 0; INS-1E ATP HTS: -3; T cruzi HTS: 86*

How did CC(C)NC(=O)Nc1ccc2c(c1)C(=O)N([C@@H](C)CO)C[C@@H](C)[C@H](CN(C)S(=O)(=O)c1cn(C)cn1)OCCCC[C@@H](C)O2 do in these assays?
A1 apoptosis 2: -2

What do the screens show for `C[C@H]1CN([C@@H](C)CO)C(=O)c2cccc(NC(=O)c3nc4ccccc4s3)c2O[C@@H]1CN(C)Cc1ccc(-c2ccccc2)cc1`?
A1 apoptosis 2: -1; INS-1E ATP HTS: -18; T cruzi HTS: 73*

Results for C[C@H](CO)N1C[C@H](C)[C@H](CN(C)S(=O)(=O)c2ccc(F)cc2)Oc2ccc(NC(=O)Cn3cnnn3)cc2CC1=O ?
INS-1E ATP HTS: 3; T cruzi HTS: -1

Results for C[C@H](CO)N1C[C@H](C)[C@@H](CN(C)Cc2ccc(-c3ccccc3)cc2)Oc2ccc(NC(=O)Nc3ccc(F)cc3)cc2CC1=O ?
A1 apoptosis 2: 0

Results for C[C@H](CO)N1C[C@H](C)[C@@H](CN(C)Cc2ccc(C(=O)Nc3ccccc3N)cc2)Oc2c(NC(=O)Nc3ccc(F)cc3)cccc2C1=O ?
INS-1E ATP HTS: -9; T cruzi HTS: 52

Results for C[C@H](CO)N1C[C@H](C)[C@H](CN(C)C(=O)Nc2ccc(F)cc2)Oc2c(NC(=O)c3ccncc3)cccc2C1=O ?
INS-1E ATP HTS: 2; T cruzi HTS: 81*

Results for O=C(CCCCCCC(=O)Nc1ccccc1O)N/N=C/c1ccoc1 ?
INS-1E ATP HTS: 4; T cruzi HTS: -3

What do the screens show for `C[C@@H]1CN([C@H](C)CO)C(=O)c2cccc(NC(=O)Nc3ccc4c(c3)OCO4)c2O[C@H]1CN(C)Cc1ccc(Oc2ccccc2)cc1`?
A1 apoptosis 2: -2; INS-1E ATP HTS: -10; T cruzi HTS: 31

Results for C[C@H](CO)N1C[C@H](C)[C@@H](CN(C)CC2CC2)OCCCC[C@H](C)Oc2ccc(NC(=O)Nc3cccc4ccccc34)cc2C1=O ?
A1 apoptosis 2: 1

What do the screens show for `COc1ccc(S(=O)(=O)N(C)C[C@@H]2Oc3c(NS(=O)(=O)c4ccc(Cl)cc4)cccc3C(=O)N([C@@H](C)CO)C[C@H]2C)cc1`?
INS-1E ATP HTS: 0; T cruzi HTS: 10

What do the screens show for `C[C@H]1CN([C@@H](C)CO)C(=O)Cc2cc(NS(=O)(=O)c3ccc(Cl)cc3)ccc2O[C@@H]1CN(C)CC1CCCCC1`?
A1 apoptosis 2: 0; INS-1E ATP HTS: -12; T cruzi HTS: 53

How did C[C@@H]1CN([C@@H](C)CO)C(=O)c2cccc(NC(=O)c3ccncc3)c2O[C@H]1CN(C)Cc1ccncc1 do in these assays?
A1 apoptosis 2: -1; INS-1E ATP HTS: 13; T cruzi HTS: -17

Results for O=C(O)CCCCCCC(=O)N/N=C/c1ccc[nH]1 ?
INS-1E ATP HTS: -2; T cruzi HTS: -36

What do the screens show for `C[C@@H]1CN([C@@H](C)CO)C(=O)Cc2cc(NS(=O)(=O)c3ccccc3)ccc2O[C@H]1CN(C)S(=O)(=O)c1ccccc1`?
A1 apoptosis 2: 1

What do the screens show for `C[C@H](CO)N1C[C@H](C)[C@@H](CN(C)Cc2ccccc2)Oc2ccc(NS(=O)(=O)c3ccc(F)cc3)cc2CC1=O`?
A1 apoptosis 2: 0

How did Cc1ccc(S(=O)(=O)Nc2ccc3c(c2)C(=O)N([C@@H](C)CO)C[C@H](C)[C@H](CN(C)C(=O)Nc2ccc(C(F)(F)F)cc2)OCCCC[C@H](C)O3)cc1 do in these assays?
A1 apoptosis 2: -1

What do the screens show for `C[C@H]1CN([C@@H](C)CO)C(=O)CCCn2nncc2CO[C@@H]1CN(C)S(=O)(=O)c1ccc(-c2ccccc2)cc1`?
T cruzi HTS: 84*

Results for COc1ccc(S(=O)(=O)N(C)C[C@@H]2Oc3c(NC(=O)Nc4cccc5ccccc45)cccc3C(=O)N([C@H](C)CO)C[C@@H]2C)cc1 ?
A1 apoptosis 2: 0; INS-1E ATP HTS: 11; T cruzi HTS: -5

Results for O=C(N/N=C/c1ccc(S(=O)(=O)O)o1)c1ccccn1 ?
INS-1E ATP HTS: -11; T cruzi HTS: -17

What do the screens show for `C[C@@H]1CN([C@@H](C)CO)C(=O)c2cc(NS(=O)(=O)c3ccccc3)ccc2O[C@H]1CN(C)Cc1ccc(C(F)(F)F)cc1`?
INS-1E ATP HTS: -18; T cruzi HTS: 44

How did O=C(N/N=C/C1CCCCC1)c1ccccc1O do in these assays?
INS-1E ATP HTS: -20; T cruzi HTS: -43

What do the screens show for `C[C@H](CO)N1C[C@H](C)[C@@H](CN(C)Cc2ccc3c(c2)OCO3)Oc2ccc(NS(=O)(=O)c3ccc(F)cc3)cc2C1=O`?
A1 apoptosis 2: -1; INS-1E ATP HTS: 3; T cruzi HTS: 59*
